# Test results reported in article PMC6648853 (ACS Omega, 2019).
# Where two headings read alike, the source gives them in different places. Marks after values point to notes of the source that are not given here.
# What was measured:
# NCI-H460/R = test: MTT assay, NCI-H460/R; assay type: cell-based; conditions: Homo sapiens, NCI-H460, 72 h, read-out: GI50 (50% cell growth inhibition)
# Summary of the method: (§1)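 Cells were grown in RPMI 1640 with 10% FBS and penicillin–streptomycin at 37 °C in 5% CO2. The P-gp-overexpressing NCI-H460/R line was derived from NCI-H460 by stepwise doxorubicin (5–100 nM, 3 months). Test compound (2.5–50 μM) ran 72 h, then MTT (1 mg/mL) 4 h at 37 °C. Formazan was dissolved in DMSO and read at 540 nm. Viability was relative to untreated cells, giving GI50. At least two independent experiments were run in triplicate. Paclitaxel served as positive control.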
# MDA-MB-231 = test: sulfurhodamine B; assay type: cell-based; conditions: Homo sapiens, MDA-MB-231, 48 h, read-out: GI50 (50% cell growth inhibition)
# Summary of the method: (§2)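 Cells were kept at 37 °C in 5% CO2 with 10% FBS and penicillin–streptomycin. MDA-MB-231 were grown in DMEM, the others in RPMI 1640. Cells were seeded at 5.0 × 10^3/well and left 24 h before serial dilutions of test compound (1.85–150 μM) for 48 h. Cells were fixed with 10% TCA, stained with 0.4% SRB and washed with 1% acetic acid. Bound dye was dissolved in 10 mM Tris (pH 10.5) and read at 510 nm. Doxorubicin served as positive control.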
# NCI-H460 = test: MTT assay, NCI-H460; assay type: cell-based, human; conditions: for GI50: Homo sapiens, NCI-H460, 72 h, read-out: GI50 (50% cell growth inhibition)
# Summary of the method: as §1
# MCR-5 [1] = test: MTT assay, MCR-5 normal lung cells; assay type: cell-based; conditions: Homo sapiens, MCR5, 72 h, read-out: GI50 (50% cell growth inhibition)
# Summary of the method: as §1
# MCF-7 = test: sulfurhodamine B; assay type: cell-based; conditions: Homo sapiens, MCF7, 48 h, read-out: GI50 (50% cell growth inhibition)
# Summary of the method: as §2
# HCT116 = test: sulfurhodamine B; assay type: cell-based; conditions: Homo sapiens, HCT-116, 48 h, read-out: GI50 (50% cell growth inhibition)
# Summary of the method: as §2
# PaCa-2 = conditions: read-out: cytotoxicity class (GI50); cited from earlier work
# MEL-1 = conditions: read-out: cytotoxicity class (GI50); MEL-1, leukemia/lymphoma; cited from earlier work
# HL-60 = conditions: read-out: cytotoxicity class (GI50); HL-60, leukemia/lymphoma; cited from earlier work
# Molt-3 = conditions: read-out: cytotoxicity class (GI50); Molt-3, leukemia/lymphoma; cited from earlier work
# MCR-5 [2] = conditions: read-out: cytotoxicity class (GI50); cited from earlier work
# MV-3 = conditions: read-out: cytotoxicity class (GI50); cited from earlier work
# AGS = conditions: read-out: cytotoxicity class (GI50), gastric; cited from earlier work
smiles,measurement,setting,value
"O=C(/C=C/c1ccc(O)c(O)c1)O[C@H](Cc1ccc(O)c(O)c1)C(=O)O [(1), rosmarinic acid]",GI50,NCI-H460/R,> 100 µM
same,GI50,MDA-MB-231,> 100 µM
same,GI50,NCI-H460,> 100 µM
same,GI50,MCR-5 [1],> 100 µM
"COc1cccc2c1C(=O)c1c(O)c3c(c(O)c1C2=O)C[C@@](O)(C(=O)CO)C[C@@H]3O[C@H]1C[C@H](N)[C@H](O)[C@H](C)O1 [DOX, Doxorubicin]",GI50,MCF-7,0.16 µM
same,GI50,MDA-MB-231,0.072 µM
same,GI50,HCT116,0.125 µM
"CC(=O)O[C@H]1C(=O)[C@@]2(C)[C@H]([C@H](OC(=O)c3ccccc3)[C@]3(O)C[C@H](OC(=O)[C@H](O)[C@@H](NC(=O)c4ccccc4)c4ccccc4)C(C)=C1C3(C)C)[C@]1(OC(C)=O)CO[C@@H]1C[C@@H]2O [PCX, Paclitaxel]",GI50,NCI-H460/R,0.117 µM
same,GI50,NCI-H460,0.0006 µM
same,"Selectivity index, SI = GI50(MCR-5)/GI50(NCI-H460)","NCI-H460; MCR-5 vs NCI-H460, MTT assay",PCX 872***
same,GI50,MCR-5 [1],0.523 µM
"CC(C)C1=C(O)C(=O)C2=C(CC[C@H]3C(C)(C)CCC[C@]23C)C1=O [R1 = H, R2 = H, R3 = OH, royleanone]",GI50,PaCa-2,> 30 µM
same,GI50,MEL-1,> 30 µM
same,GI50,HL-60,> 30 µM
same,GI50,Molt-3,10 to 30 µM
same,GI50,MCR-5 [2],10 to 30 µM
same,GI50,MV-3,> 30 µM
same,GI50,AGS,> 30 µM
